Results taken from ChEMBL document CHEMBL4304789, “Design, Synthesis, and Biological Evaluation of 2,4-Imidazolinedione Derivatives as HDAC6 Isoform-Selective Inhibitors” (ACS Med Chem Lett, 2019).
Active and inactive are the calls of the source. The calls are words filed in the database; no cut-off is given here.

Legend:
Histone deacetylase 2 = Histone deacetylase 2 (Homo sapiens, UniProt Q92769); assay: Inhibition of HDAC2 (unknown origin) using Ac-LeuGlyLys(Ac)-AMC as substrate preincubated for 5 mins followed by substrate addition and measured after 60 mins by fluorescence based assay
Histone deacetylase 1 = Histone deacetylase 1 (Homo sapiens, UniProt Q13547); assay: Inhibition of HDAC1 (unknown origin) using Ac-LeuGlyLys(Ac)-AMC as substrate preincubated for 5 mins followed by substrate addition and measured after 60 mins by fluorescence based assay
[1] = molecular target: T1, Protein deacetylase HDAC6 (Homo sapiens, UniProt Q9UBN7); assay: Inhibition of HDAC6 (unknown origin) using Ac-LeuGlyLys(Ac)-AMC as substrate preincubated for 5 mins followed by substrate addition and measured after 60 mins by fluorescence based assay
T1 sequence (Q9UBN7 whole entry): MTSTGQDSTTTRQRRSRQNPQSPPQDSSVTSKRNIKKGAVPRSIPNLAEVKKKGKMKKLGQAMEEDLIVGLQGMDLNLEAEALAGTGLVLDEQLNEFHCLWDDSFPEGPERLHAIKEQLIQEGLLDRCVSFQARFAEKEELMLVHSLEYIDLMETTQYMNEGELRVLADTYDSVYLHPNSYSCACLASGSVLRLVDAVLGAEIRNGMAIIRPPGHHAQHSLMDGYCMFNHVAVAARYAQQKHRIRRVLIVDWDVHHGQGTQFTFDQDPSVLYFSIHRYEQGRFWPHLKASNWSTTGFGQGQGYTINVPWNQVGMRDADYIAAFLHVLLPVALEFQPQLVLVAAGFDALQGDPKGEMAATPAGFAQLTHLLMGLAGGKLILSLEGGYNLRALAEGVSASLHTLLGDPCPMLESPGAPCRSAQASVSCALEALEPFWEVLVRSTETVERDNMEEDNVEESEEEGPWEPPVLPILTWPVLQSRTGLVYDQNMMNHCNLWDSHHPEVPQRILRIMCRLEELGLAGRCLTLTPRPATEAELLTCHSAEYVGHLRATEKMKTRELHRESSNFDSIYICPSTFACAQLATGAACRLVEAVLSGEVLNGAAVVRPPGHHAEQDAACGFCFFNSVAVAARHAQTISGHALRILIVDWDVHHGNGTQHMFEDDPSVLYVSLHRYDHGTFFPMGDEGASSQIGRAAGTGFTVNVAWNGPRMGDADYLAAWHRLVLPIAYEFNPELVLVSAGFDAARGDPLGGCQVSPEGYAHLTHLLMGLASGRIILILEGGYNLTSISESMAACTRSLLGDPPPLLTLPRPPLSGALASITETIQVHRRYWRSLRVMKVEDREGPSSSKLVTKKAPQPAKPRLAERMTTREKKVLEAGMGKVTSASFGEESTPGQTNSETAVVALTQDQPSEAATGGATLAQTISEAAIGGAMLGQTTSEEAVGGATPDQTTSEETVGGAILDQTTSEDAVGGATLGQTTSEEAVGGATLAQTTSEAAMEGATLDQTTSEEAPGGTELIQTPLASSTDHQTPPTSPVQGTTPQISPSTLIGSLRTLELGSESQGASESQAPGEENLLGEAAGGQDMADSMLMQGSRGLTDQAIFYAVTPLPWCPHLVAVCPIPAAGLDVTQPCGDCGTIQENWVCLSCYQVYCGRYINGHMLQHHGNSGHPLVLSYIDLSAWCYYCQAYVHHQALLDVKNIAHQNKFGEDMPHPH

Histone deacetylase 4 = Histone deacetylase 4 (Homo sapiens, UniProt P56524); assay: Inhibition of HDAC4 (unknown origin) using Ac-LeuGlyLys(tfa)-AMC as substrate preincubated for 5 mins followed by substrate addition and measured after 60 mins by fluorescence based assay
Histone deacetylase 5 = Histone deacetylase 5 (Homo sapiens, UniProt Q9UQL6); assay: Inhibition of HDAC5 (unknown origin) using Ac-LeuGlyLys(tfa)-AMC as substrate preincubated for 5 mins followed by substrate addition and measured after 60 mins by fluorescence based assay
[2] = molecular target: T2, Polyamine deacetylase HDAC10 (Homo sapiens, UniProt Q969S8); assay: Inhibition of HDAC10 (unknown origin) using Ac-ArgThr- Lys(Ac)Lys(Ac)-AMC as substrate preincubated for 5 mins followed by substrate addition and measured after 60 mins by fluorescence based assay
T2 sequence (Q969S8 whole entry): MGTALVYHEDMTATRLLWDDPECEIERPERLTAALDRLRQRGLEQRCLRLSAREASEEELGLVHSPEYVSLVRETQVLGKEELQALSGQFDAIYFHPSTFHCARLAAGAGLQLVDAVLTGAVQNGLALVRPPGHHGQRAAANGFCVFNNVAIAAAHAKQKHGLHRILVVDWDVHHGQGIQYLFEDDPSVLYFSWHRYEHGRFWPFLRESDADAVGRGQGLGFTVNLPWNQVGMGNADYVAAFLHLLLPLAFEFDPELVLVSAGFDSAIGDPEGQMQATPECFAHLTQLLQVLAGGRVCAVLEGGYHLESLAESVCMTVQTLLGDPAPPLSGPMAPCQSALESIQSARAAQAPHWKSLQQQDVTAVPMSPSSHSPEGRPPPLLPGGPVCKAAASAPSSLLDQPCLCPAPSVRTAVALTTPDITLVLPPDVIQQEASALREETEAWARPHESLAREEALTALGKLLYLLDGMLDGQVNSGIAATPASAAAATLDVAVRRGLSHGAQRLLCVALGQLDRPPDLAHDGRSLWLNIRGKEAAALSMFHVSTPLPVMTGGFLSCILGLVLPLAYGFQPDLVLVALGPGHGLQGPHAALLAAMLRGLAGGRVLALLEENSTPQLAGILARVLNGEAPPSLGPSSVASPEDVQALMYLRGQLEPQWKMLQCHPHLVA

Histone deacetylase 11 = molecular target: T3, Histone deacetylase 11 (Homo sapiens, UniProt Q96DB2); assay: Inhibition of HDAC11 (unknown origin) using Ac-LeuGlyLys(Ac)-AMC as substrate preincubated for 5 mins followed by substrate addition and measured after 60 mins by fluorescence based assay
T3 sequence (Q96DB2 whole entry): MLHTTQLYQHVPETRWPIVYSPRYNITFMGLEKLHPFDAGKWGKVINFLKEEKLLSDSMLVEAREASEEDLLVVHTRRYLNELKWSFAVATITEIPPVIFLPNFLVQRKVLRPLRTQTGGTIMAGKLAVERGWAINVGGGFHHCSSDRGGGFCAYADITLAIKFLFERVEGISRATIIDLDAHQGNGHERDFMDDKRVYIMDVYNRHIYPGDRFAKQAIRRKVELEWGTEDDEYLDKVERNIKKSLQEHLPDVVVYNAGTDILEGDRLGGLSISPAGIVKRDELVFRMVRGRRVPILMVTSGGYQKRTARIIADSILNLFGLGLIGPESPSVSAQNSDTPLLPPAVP

K562 = assay: Antiproliferative activity against human K562 cells incubated for 48 hrs by MTT assay; assay type: functional, cell-based; conditions: K562, 48 h
HL-60 = assay: Induction of cell cycle arrest in human HL60 cells assessed as accumulation of cells at subG1 phase at 0.25 to 0.45 uM incubated for 48 hrs by PI staining based flow cytometric analysis; assay type: functional
Method in brief: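 PI staining of HL-60 cells, with DMSO-treated cells as control, used to read cell-cycle phase distribution including G1 and subG1 fractions. Mean ± SD of at least three independent experiments.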

Sequence of Histone deacetylase 2 (Q92769 whole entry): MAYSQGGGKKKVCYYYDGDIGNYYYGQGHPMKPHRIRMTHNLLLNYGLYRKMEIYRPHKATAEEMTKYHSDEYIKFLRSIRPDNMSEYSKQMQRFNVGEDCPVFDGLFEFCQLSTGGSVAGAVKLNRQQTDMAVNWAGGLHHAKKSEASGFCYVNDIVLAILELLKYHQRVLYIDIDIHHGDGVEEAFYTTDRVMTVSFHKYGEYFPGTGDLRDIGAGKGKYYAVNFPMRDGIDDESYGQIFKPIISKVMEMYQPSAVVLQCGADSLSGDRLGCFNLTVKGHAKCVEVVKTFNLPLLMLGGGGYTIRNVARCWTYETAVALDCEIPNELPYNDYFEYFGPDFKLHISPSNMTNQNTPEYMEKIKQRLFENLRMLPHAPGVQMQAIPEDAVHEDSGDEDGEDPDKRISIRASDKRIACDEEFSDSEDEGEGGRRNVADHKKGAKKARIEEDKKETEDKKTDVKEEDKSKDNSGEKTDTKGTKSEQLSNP
Sequence of Histone deacetylase 5 (Q9UQL6 whole entry): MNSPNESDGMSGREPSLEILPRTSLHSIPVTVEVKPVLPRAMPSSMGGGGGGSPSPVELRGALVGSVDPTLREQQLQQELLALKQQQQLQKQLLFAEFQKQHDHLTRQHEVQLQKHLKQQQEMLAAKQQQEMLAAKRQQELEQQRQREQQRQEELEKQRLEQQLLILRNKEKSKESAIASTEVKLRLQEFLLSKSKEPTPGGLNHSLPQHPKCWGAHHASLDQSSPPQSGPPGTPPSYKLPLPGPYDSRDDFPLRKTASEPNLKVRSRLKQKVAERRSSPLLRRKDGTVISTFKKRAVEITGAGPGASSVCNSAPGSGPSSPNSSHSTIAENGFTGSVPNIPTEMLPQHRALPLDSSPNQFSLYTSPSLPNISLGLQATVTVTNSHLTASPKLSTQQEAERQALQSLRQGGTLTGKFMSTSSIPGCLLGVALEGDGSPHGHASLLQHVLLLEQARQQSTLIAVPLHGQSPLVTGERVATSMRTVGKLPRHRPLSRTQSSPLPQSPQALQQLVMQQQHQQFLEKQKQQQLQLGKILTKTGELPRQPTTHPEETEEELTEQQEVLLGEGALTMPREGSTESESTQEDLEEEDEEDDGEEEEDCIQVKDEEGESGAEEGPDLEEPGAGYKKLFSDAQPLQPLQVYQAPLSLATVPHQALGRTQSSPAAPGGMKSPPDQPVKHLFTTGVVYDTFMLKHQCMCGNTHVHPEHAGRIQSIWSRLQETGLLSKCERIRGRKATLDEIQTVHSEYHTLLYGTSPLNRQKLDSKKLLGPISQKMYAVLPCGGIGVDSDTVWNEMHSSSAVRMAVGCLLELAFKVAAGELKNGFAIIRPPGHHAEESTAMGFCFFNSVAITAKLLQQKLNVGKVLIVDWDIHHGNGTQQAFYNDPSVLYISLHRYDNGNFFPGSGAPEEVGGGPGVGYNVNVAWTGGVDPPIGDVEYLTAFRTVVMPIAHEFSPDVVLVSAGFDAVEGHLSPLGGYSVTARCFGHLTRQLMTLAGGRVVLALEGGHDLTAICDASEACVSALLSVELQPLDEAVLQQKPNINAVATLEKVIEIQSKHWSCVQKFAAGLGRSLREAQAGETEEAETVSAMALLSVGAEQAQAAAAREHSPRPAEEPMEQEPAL
Sequence of Histone deacetylase 4 (P56524 whole entry): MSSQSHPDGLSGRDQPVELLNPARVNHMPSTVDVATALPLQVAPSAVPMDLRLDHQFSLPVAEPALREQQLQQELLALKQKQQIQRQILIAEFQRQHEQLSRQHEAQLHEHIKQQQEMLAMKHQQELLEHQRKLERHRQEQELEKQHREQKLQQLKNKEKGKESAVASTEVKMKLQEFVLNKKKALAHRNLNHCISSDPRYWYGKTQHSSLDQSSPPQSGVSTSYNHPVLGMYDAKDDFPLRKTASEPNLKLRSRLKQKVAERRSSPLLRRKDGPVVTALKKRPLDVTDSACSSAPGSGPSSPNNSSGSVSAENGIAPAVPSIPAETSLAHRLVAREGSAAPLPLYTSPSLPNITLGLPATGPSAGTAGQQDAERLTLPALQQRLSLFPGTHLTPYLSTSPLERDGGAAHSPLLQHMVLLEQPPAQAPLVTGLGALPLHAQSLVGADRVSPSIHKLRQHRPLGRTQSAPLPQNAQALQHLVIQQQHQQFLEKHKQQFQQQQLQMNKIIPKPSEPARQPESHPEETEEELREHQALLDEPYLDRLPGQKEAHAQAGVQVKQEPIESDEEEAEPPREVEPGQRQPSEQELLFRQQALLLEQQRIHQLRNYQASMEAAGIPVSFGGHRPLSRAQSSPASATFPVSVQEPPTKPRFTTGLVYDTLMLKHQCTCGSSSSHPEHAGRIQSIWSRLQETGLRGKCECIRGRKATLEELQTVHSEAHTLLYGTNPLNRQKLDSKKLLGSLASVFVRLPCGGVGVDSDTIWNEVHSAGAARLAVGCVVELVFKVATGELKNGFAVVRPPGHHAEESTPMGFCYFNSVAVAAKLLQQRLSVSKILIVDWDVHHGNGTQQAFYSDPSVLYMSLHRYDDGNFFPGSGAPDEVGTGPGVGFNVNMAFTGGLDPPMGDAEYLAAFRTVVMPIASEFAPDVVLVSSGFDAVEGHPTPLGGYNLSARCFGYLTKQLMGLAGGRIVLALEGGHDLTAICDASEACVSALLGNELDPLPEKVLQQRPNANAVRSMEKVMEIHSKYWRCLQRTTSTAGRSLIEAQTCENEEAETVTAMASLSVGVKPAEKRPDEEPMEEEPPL
Sequence of Histone deacetylase 1 (Q13547 whole entry): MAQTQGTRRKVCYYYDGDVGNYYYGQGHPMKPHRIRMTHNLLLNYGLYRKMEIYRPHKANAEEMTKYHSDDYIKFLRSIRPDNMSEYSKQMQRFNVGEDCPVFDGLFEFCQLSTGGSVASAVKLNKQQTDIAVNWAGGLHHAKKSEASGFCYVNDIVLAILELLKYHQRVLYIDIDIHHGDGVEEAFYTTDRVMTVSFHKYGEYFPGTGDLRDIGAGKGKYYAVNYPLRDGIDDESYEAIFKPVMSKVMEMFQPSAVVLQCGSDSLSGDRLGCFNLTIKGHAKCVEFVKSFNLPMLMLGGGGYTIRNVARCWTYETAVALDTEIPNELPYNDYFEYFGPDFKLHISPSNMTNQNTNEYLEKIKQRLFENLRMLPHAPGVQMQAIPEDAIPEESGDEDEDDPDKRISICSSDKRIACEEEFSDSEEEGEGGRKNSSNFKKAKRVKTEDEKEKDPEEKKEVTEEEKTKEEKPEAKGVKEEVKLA

Row | SMILES | IC50 (Histone deacetylase 2) | IC50 (Histone deacetylase 1) | IC50 [1] | IC50 (Histone deacetylase 4) | IC50 (Histone deacetylase 5) | IC50 [2] | IC50 (Histone deacetylase 11) | IC50 (K562) | Activity (HL-60)
1 | O=C(CCC1C(=O)N(c2ccc(Cl)cc2)C(=O)N1Cc1ccc(Br)cc1)Nc1ccc(C(=O)NO)cc1 (stereo unspecified) | 249 nM | 194 nM | 9.7 nM | > 100000 nM | 4600 nM | 268 nM | > 100000 nM | 690 nM | Active
2 | Cc1ccc(CN2C(=O)N(c3ccc(Cl)cc3)C(=O)C2CCC(=O)Nc2ccc(C(=O)NO)cc2)cc1 (stereo unspecified) | 277 nM | 959 nM | 4.4 nM | > 100000 nM | 14900 nM | 164 nM | > 100000 nM | 490 nM | Active
3 | O=C(CCC1C(=O)N(c2ccc(Cl)cc2)C(=O)N1Cc1ccccc1)Nc1ccc(C(=O)NO)cc1 (stereo unspecified) | 203 nM | 111 nM | 7.6 nM | 27000 nM | 4600 nM | 114 nM | > 100000 nM | 830 nM | –
